Only some compounds are listed: those with a hit (about 2.8% of all), similar ones and a draw of the others.
NPY-Y2 PAM-ag: potentiates or activates human NPY-Y2 receptor; cells expressing NPY-Y2, potentiator/agonist read-out; activation, % at 3.6 µM; 0.45% of 220,000 active; AID 1359; in the data active = activation above about 27%;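 also: cells stimulated with NPY near EC25 plus isoproterenol at EC100; 0% = vehicle plus submaximal agonist and 100% = vehicle plus saturating agonist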
EP2 mod: modulators of human EP2 prostaglandin E2 receptor | EP2-expressing cells, cAMP HTRF FRET, PGE2 co-stimulation | P43116 | 0.83% of 260,000 active | induction, % at 25 µM;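 active = compounds whose cAMP rise, as percent of the full-agonist control response, exceeds 60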;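 also: rat C6 glioma line stably carrying human EP2 under a CMV promoter; the protocol text gives 20 µM as final concentration; 100% = response of wells given 1 µM PGE2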
Target sequence (P43116 whole entry, looked up): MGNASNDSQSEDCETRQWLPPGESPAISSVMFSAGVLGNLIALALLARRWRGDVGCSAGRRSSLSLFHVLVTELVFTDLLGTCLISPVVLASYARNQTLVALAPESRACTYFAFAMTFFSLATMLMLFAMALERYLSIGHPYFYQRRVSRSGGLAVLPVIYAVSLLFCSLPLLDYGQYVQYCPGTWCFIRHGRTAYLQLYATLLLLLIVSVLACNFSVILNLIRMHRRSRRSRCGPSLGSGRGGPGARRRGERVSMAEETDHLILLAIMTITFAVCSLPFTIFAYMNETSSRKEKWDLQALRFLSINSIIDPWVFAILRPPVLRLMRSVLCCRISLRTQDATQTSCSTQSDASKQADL
NPY Y1 blocker: antagonists of human neuropeptide Y receptor Y1; P25929; HEK293-CNG Y1 cells, membrane potential fluorescence; NPY at EC95, then isoproterenol; inhibition, % at 3.6 µM; 1% of 200,000 active; AID 1040;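 active = inhibition above the campaign mean inhibition of all tested compounds plus 3 SD, cut at about 20% in these data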;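 also: 0% = DMSO wells given NPY plus isoproterenol and 100% = isoproterenol alone without NPY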
Target sequence (P25929 whole entry, looked up): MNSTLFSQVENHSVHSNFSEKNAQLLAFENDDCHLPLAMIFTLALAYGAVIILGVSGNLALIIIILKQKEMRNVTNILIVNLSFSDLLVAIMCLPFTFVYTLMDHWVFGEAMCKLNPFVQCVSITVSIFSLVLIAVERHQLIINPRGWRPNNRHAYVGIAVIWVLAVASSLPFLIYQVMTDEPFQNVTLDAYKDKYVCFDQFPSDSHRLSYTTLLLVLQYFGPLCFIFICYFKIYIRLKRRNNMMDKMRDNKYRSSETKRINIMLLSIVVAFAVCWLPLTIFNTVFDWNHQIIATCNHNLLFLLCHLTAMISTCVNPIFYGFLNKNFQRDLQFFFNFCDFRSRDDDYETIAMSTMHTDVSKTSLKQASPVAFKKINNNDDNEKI
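Material: Y1- and CNG-channel-expressing HEK293 cells / Probe or stimulus: NPY 25 nM then isoproterenol 1 µM plus Ro 20-1724 25 µM / Doses: 3.6 µM single dose, DMSO 0.4% / Schedule: compound incubation 1 h at room temperature, readout 45 min post-stimulation / Signal: membrane potential fluorescence / Benchmarks: isoproterenol-only wells as full block versus NPY-plus-isoproterenol wells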
NPY-Y1 PAM-ag: human NPY-Y1 potentiation or agonism, primary screen; activation, % at 3.6 µM; NPY-Y1 expressing cells, potentiator/agonist activation; P25929; 0.37% of 220,000 active; in the data active = activation above about 33%, passing the limit was not always enough;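 also: cells stimulated with NPY at EC10 then isoproterenol at EC100; 0% = low agonist plus stimulus and 100% = saturating agonist plus stimulus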
PGE2 EP2 inh: blocks the human prostaglandin E2 receptor EP2; C6 glioma cells expressing human EP2, cAMP TR-FRET; cells stimulated with saturating PGE2; inhibition, % at 25 µM; 0.52% of 260,000 active;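 active = percent inhibition above 40 after rounding to a whole number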;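 also: rat C6 glioma host cells with rolipram phosphodiesterase inhibitor present; the protocol text gives 20 µM as final concentration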
NPY Y2 blocker: NPY-Y2 (human) receptor antagonism; NPY-Y2 expressing cells, antagonist mode; P49146; inhibition, % at 2.7 µM; AID 793; 0.99% of 140,000 active;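 also: 0% = vehicle with agonist challenge and 100% = reference antagonist with challenge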
NPY1 antag conf: human NPY-Y1 antagonism, confirmation; shares compounds with NPY Y1 blocker; HEK293-CNG NPY-Y1, membrane potential fluorescence, cAMP; NPY challenge against isoproterenol-raised cAMP; inhibition, % at 3.6 µM; 21% of 1,200 active; AID 1254; in the data active = inhibition above about 20%;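 also: 0% = vehicle with agonist plus stimulus and 100% = stimulus alone without agonist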
NPY-Y2 antag ct: human NPY-Y2 antagonism in NPY-Y1 counter-screen; shares compounds with NPY Y1 blocker; HEK293 NPY-Y2 CNG membrane potential fluorescence; cells given NPY, then isoproterenol; inhibition, % at 3.6 µM; 28% of 1,200 active;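 also: 0% = DMSO with agonist challenge and 100% = reference antagonist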
The depositor's hits bear a star; . = not tested or not shown. Rule as the data show it, unless noted: active = inhibition above about 17%; inactive = the rest.

SMILES | NPY-Y2 PAM-ag | EP2 mod | NPY Y1 blocker | NPY-Y1 PAM-ag | PGE2 EP2 inh | NPY Y2 blocker | NPY1 antag conf | NPY-Y2 antag ct
O=C(Nc1c2c(nn1-c1ccc(F)cc1)CS(=O)(=O)C2)C12CC3CC(CC(C3)C1)C2 | 12 | 16 | 33* | -21 | . | 6 | 7 | 9
COc1ccc(-c2[nH]ncc2CN(Cc2ccc3c(c2)OCO3)CC(C)O)cc1 (stereo not drawn) | . | -14 | . | . | 10 | . | . | .
CC1=CN2C(=N)/C(=C/c3ccco3)C(=O)N=C2S1 | 7 | 5 | -2 | -16 | 9 | 0 | . | .
O=C(c1ccc2c(c1)OCO2)N(CC1CCCO1)C1(C(=O)NC2CCCC2)CCCCC1 (stereo not drawn) | 1 | 25 | 30* | -2 | 6 | 16 | 13 | 8
COc1ccc(OC)c(-c2csc(N(C)C(=O)c3cc(OC)c(OC)c(OC)c3)n2)c1 | . | -13 | . | . | 4 | . | . | .
CCSc1nnc(NC(=O)COc2ccc(Cl)cc2)s1 | 3 | 1 | 3 | 6 | 5 | . | . | .
CCn1cc(CN(Cc2ccccc2OC)CC2CCCO2)c(C)n1 (stereo not drawn) | . | 23 | . | . | 4 | . | . | .
Fc1ccc(CN(CCCn2ccnc2)Cc2ccccc2F)cc1F | . | -8 | . | . | 4 | . | . | .
Cc1cc(C)c(CN2CCC(CO)(CCOc3ccccc3)CC2)cc1C | -35 | -30 | 30* | -36 | 4 | . | 9 | 23*
CC(C)(CO)NCc1ccccc1OCC(=O)Nc1ccccc1 | 8 | -4 | 3 | 8 | -3 | 2 | . | .
COc1cc(OC)cc(-n2nnnc2SCC(=O)Nc2cccc(C)c2C)c1 | . | -15 | . | . | 6 | . | . | .
COc1ccc(-c2cc(C(=O)O)c3c(C)nn(-c4ccccn4)c3n2)cc1 | -6 | 34 | -1 | 6 | 16 | 2 | . | .
COc1ccc(-c2nc(CN3CCN(c4cc(C)nc(C)c4)CC3)c(C)o2)c2ccccc12 | -9 | -56 | 23* | -23 | 18 | . | 15 | 29*
Cc1ccc(-c2cc(C(=O)Nc3cc(C)on3)c3ccccc3n2)c(C)c1 | -41 | 39 | 35* | -115 | 11 | 9 | 29* | 51*
O=C(c1ccccc1F)[C@H]1CCCN(C(=O)c2cc(-c3cccs3)[nH]n2)C1 | . | -60 | . | . | 6 | . | . | .
Cc1ccccc1-c1noc(C23CC4CC(CC(C4)C2)C3)n1 | -6 | 22 | 2 | -20 | 3 | 3 | . | .
COc1ccc([C@@H]2C[C@H](C(=O)Nc3ccc(F)cc3F)N(C)S(=O)(=O)N2)cc1OC | . | -22 | . | . | . | . | . | .
Cc1ccc(OCC(=O)NC(=S)Nc2cccc(NC(=O)c3ccc(Cl)cc3Cl)c2)cc1 | -1 | 2 | -2 | 3 | 8 | 4 | . | .
CC1(C)C(CSc2nc3ccccc3[nH]2)C1(Cl)Cl (stereo not drawn) | -82 | 18 | 92* | -46 | 3 | . | 90* | 110*
COc1ccc(OCC(=O)O/N=C(\N)Cc2ccc(Cl)cc2)cc1 | -13 | -16 | 23* | -47 | 9 | 10 | 7 | 7
CCOC(=O)c1c(NC(=O)C(F)(OC)C(F)(F)F)sc(C(=O)N2CCCCC2)c1C (stereo not drawn) | 9 | 33 | 22* | -15 | . | 2 | 9 | 4
COc1ccc(N=c2oc3cc(O)ccc3cc2C(=O)NCC2CCCO2)cc1 (stereo not drawn) | -9 | 7 | 33* | -17 | 2 | 17 | 11 | 6
CCc1cccc(CC)c1NC(=O)COC(=O)C1(C)CC1(Cl)Cl (stereo not drawn) | -7 | 19 | 29* | -4 | 6 | . | 11 | 18*
COc1ccccc1[C@@H]1C[C@H](OC(=O)c2ccc(C)cc2)C(=O)N1C | . | -51 | . | . | . | . | . | .
CC(C)c1ccc(SCc2noc(C(=O)NCC3CCCO3)c2C(=O)O)cc1 (stereo not drawn) | -38 | -4 | 24* | -14 | 22 | 9 | 10 | 10
SMILES | NPY-Y2 PAM-ag | EP2 mod | NPY Y1 blocker | NPY-Y1 PAM-ag | PGE2 EP2 inh | NPY Y2 blocker | NPY1 antag conf | NPY-Y2 antag ct
CCOCCCNC(=O)C1CCN(S(=O)(=O)c2cc(Cl)ccc2Cl)CC1 | . | 15 | . | . | 5 | . | . | .
O=C(c1cc(-c2cccs2)on1)N1CCN(c2ccccc2)CC1 | -22 | -36 | 25* | -32 | . | 13 | 8 | 9
COc1ccc(NC(=S)Nc2ccccc2OC)c(OC)c1 | 1 | -19 | 1 | 18 | 6 | . | . | .
COc1ccccc1OCCOCCOc1c(C)cc(C)cc1Br | -9 | 4 | 24* | -33 | 9 | 11 | 12 | 10
CC(NC(=O)c1cc(COc2c(F)cccc2F)on1)c1cnn(-c2ccccc2)c1 (stereo not drawn) | -15 | -80 | 22* | -36 | 2 | . | 6 | 8
CCOC(=O)c1cc2sc(C)cc2n1CC(=O)NC1CC1 | . | -14 | . | . | 9 | . | . | .
Cc1nc(C)n(CCNS(=O)(=O)c2ccc3c(c2)NC(=O)CO3)n1 | . | -1 | . | . | 9 | . | . | .
CN(C1CCCCC1)S(=O)(=O)Cc1ccccc1 | 0 | -10 | 25* | 10 | 7 | -2 | 4 | 2
Cc1cc(-c2ccccc2)nc(Oc2ccc(C(C)(C)C)cc2)c1S(C)(=O)=O | -21 | 50 | 23* | -38 | 3 | 8 | 7 | 14
O=C(COC(=O)CSc1ccc2ccccc2c1)NC1CC1 | -16 | 26 | 17 | -1 | 9 | 14 | . | .
C/C=C/c1ccccc1OCc1ccc(C(=O)O)o1 | -24 | 12 | 22* | -25 | 16 | 14 | 16 | 12
Cc1ccc(NC(=S)NNC(=S)Nc2ccc(C)cc2C)cc1 | -41 | -50 | 22* | -3 | 12 | . | 10 | 17*
Cc1ccc(C(=O)c2cc([N+](=O)[O-])ccc2N2CCCCC2)cc1 | -2 | 37 | 22* | -62 | 11 | 16 | 12 | 26*
COCCNC(=O)C1CCCN(S(=O)(=O)c2ccc(S(=O)(=O)N(C)C)cc2)C1 (stereo not drawn) | . | -63 | . | . | 13 | . | . | .
CCOC(=O)C1CCCN(Cc2ccccc2F)C1 (stereo not drawn) | 12 | 17 | 0 | 15 | 2 | -1 | . | .
O=C(c1ccco1)N1CCC(n2nnc(-c3ccc(F)cc3)n2)CC1 | . | -16 | . | . | . | . | . | .
O=C(O)c1cccc(-c2ccc(/C=N/Nc3ccc([N+](=O)[O-])cc3)o2)c1 | 0 | -62 | . | 1 | 25 | . | . | .
CCCOc1ccc(Cn2c(=O)oc3ccc(C)cc32)cc1OC | -29 | -63 | 32* | -42 | 7 | 4 | 6 | 8
O=C(CSc1nnc(-c2ccccn2)n1-c1ccc(Cl)cc1)NC1CCCC1 | . | -22 | . | . | 12 | . | . | .
COc1cccc(NC(=O)c2cc(-c3ccncc3)nc3c(C)cc(C)cc23)c1 | -67 | 15 | 22* | -62 | 17 | . | 28* | 29*
